Source: ChEMBL document CHEMBL1127574, “Design and synthesis of ellipticinium salts and 1,2-dihydroellipticines with high selectivities against human CNS cancers in vitro” (1994)

Legend:
Type in all cases: functional
A549 [1] = assay: Tested in vitro for cytotoxicity in A549/ATCC cell lines; conditions: Homo sapiens
Outline: (§1)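 Compounds dissolved in DMSO, then diluted 500-fold into aqueous medium. The resulting aqueous solutions or suspensions were added to the cultured human tumour cell lines, and the cells were exposed for 48 h. Growth was read colorimetrically in one of two ways: a metabolic assay in which viable cells reduce a tetrazolium salt to a formazan dye, or a protein stain for total cellular protein.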

U-251 = assay: Tested in vitro for cytotoxicity in U251 cell line of CNS Cancer; conditions: Homo sapiens, read-out: Log TGI (converted)
Outline: (§2)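 Compounds dissolved in DMSO and diluted 500-fold into aqueous medium; aliquots of the resulting solutions or suspensions added to cultured human tumor cells for 48 h. Growth read colorimetrically, either by tetrazolium reduction to formazan by viable cells or by protein staining of total cellular protein.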

NCI-H460 = assay: Tested in vitro for cytotoxicity in NCI-H460 cell line of Non-Small Cell Lung Cancer; conditions: Homo sapiens, read-out: Log TGI (converted); outline: as §1
SNB-75 = assay: Tested in vitro for cytotoxicity in SNB-75 cell line of CNS Cancer; conditions: Homo sapiens, read-out: Log TGI (converted); outline: as §2
NCI-H23 = assay: Tested in vitro for cytotoxicity in NCI-H23 cell line of Non-Small Cell Lung Cancer; conditions: Homo sapiens, read-out: Log TGI (converted); outline: as §1
SF-539 = assay: Tested in vitro for cytotoxicity in SF-539 cell line of CNS Cancer; conditions: Homo sapiens, read-out: Log TGI (converted); outline: as §1
UACC-257 = assay: Tested in vitro for cytotoxicity in UACC-257 cell line of Melanoma; conditions: Homo sapiens, read-out: Log TGI (converted); outline: as §2
RXF 631 = assay: Tested in vitro for cytotoxicity in RXF-631 cell line of Renal cancer; conditions: Homo sapiens, read-out: Log TGI (converted); outline: as §1
DMS-114 = assay: Tested in vitro for cytotoxicity in DMS114 cell lines; conditions: Homo sapiens; outline: as §1
SW-620 = assay: Tested in vitro for cytotoxicity in SW-620 cell line of Colon Cancer; conditions: Homo sapiens, read-out: Log TGI (converted); outline: as §2
RPMI-8226 = assay: Tested in vitro for cytotoxicity in RPMI-8226 cell line of Leukemia; conditions: Homo sapiens, read-out: Log TGI (converted); outline: as §1
HT-29 = assay: Tested in vitro for cytotoxicity in HT-29 cell line of Colon Cancer; conditions: Homo sapiens, read-out: Log TGI (converted); outline: as §1
COLO 205 = assay: Tested in vitro for cytotoxicity in COLO 205 cell lines; conditions: Homo sapiens; outline: as §1
CAKI-1 = assay: Tested in vitro for cytotoxicity in CAKI-1 cell lines; conditions: Homo sapiens; outline: as §1
K562 = assay: Tested in vitro for cytotoxicity in K-562 cell line of Leukemia; conditions: Homo sapiens, read-out: Log TGI (converted); outline: as §1
SK-MEL-2 = assay: Tested in vitro for cytotoxicity in SK-MEL-2 cell line of Melanoma; conditions: Homo sapiens, read-out: Log TGI (converted); outline: as §1
SF-295 = assay: Tested in vitro for cytotoxicity in SF-295 cell line of CNS Cancer; conditions: Homo sapiens, read-out: Log TGI (converted); outline: as §1
A549 [2] = assay: Tested in vitro for cytotoxicity in A549/ATCC cell line of Non-Small Cell Lung Cancer; conditions: Homo sapiens, read-out: Log TGI (converted); outline: as §1
LXFL 529 = assay: Tested in vitro for cytotoxicity in LXFL-529 cell line of Non-Small Cell Lung Cancer; conditions: Homo sapiens, read-out: Log TGI (converted); outline: as §1
M19-MEL = assay: Tested in vitro for cytotoxicity in M19-MEL cell line of Melanoma; conditions: Homo sapiens, read-out: Log TGI (converted); outline: as §1
Malme-3M = assay: Tested in vitro for cytotoxicity in MALME-3M; conditions: Homo sapiens; outline: as §1
CCRF-CEM [3] = assay: Tested in vitro for cytotoxicity in CCRF-CEM cell line of Leukemia; conditions: Homo sapiens, read-out: Log TGI (converted); outline: as §1
TK-10 = assay: Tested in vitro for cytotoxicity in TK-10 cell line of Renal cancer; conditions: Homo sapiens, read-out: Log TGI (converted); outline: as §2
SK-MEL-5 = assay: Tested in vitro for cytotoxicity in SK-MEL-5 cell line of Melanoma; conditions: Homo sapiens, read-out: Log TGI (converted); outline: as §2
LOX IMVI = assay: Tested in vitro for cytotoxicity in LOX IMVI cell line of Melanoma; conditions: Homo sapiens, read-out: Log TGI (converted); outline: as §1
CCRF-CEM [4] = assay: Tested in vitro for cytotoxicity in CCRF-CEM cell lines; conditions: Homo sapiens; outline: as §1
OVCAR-8 = assay: Tested in vitro for cytotoxicity in OVCAR-8 cell line of Ovarian Cancer; conditions: Homo sapiens, read-out: Log TGI (converted); outline: as §1
DMS-273 = assay: Tested in vitro for cytotoxicity in DMS273 cell line of Small Cell Lung Cancer; conditions: Homo sapiens, read-out: Log TGI (converted); outline: as §1
HOP-18 = assay: Tested in vitro for cytotoxicity in HOP-18 cell line of Non-Small Cell Lung Cancer; conditions: Homo sapiens, read-out: Log TGI (converted); outline: as §1
M14 = assay: Tested in vitro for cytotoxicity in M14 cell line of Melanoma; conditions: Homo sapiens, read-out: Log TGI (converted); outline: as §1
IGROV-1 = assay: Tested in vitro for cytotoxicity in IGROV1 cell line of Ovarian Cancer; conditions: Homo sapiens, read-out: Log TGI (converted); outline: as §1

SMILES: COc1ccc2[nH]c3c(C)c4c(c(C)c3c2c1)CN(C)C=C4
- GI50 (A549 [1]): 0.993 µM
- TGI (U-251): 1 µM
- TGI (NCI-H460): 10 µM
- TGI (SNB-75): 0.794 µM
- TGI (NCI-H23): 3.98 µM
- TGI (SF-539): 2 µM
- TGI (UACC-257): 20 µM
- TGI (RXF 631): 25.1 µM
- GI50 (DMS-114): 0.525 µM
- TGI (SW-620): 15.8 µM
- TGI (RPMI-8226): > 100 µM
- TGI (HT-29): 25.1 µM
- GI50 (COLO 205): 1.32 µM
- GI50 (CAKI-1): 20.1 µM
- TGI (K562): > 100 µM
- TGI (SK-MEL-2): 10 µM
- TGI (SF-295): 7.94 µM
- TGI (A549 [2]): 50.1 µM
- TGI (LXFL 529): 5.01 µM
- TGI (M19-MEL): 2.51 µM
- GI50 (Malme-3M): 1.44 µM
- TGI (CCRF-CEM [3]): 15.8 µM
- TGI (TK-10): 50.1 µM
- TGI (SK-MEL-5): 10 µM
- TGI (LOX IMVI): 25.1 µM
- GI50 (CCRF-CEM [4]): 2.64 µM
- TGI (OVCAR-8): 15.8 µM
- TGI (DMS-273): 12.6 µM
- TGI (HOP-18): 39.8 µM
- TGI (M14): 25.1 µM
- TGI (IGROV-1): 39.8 µM
